How the values were obtained:
Histamine H2 receptor = Histamine H2 receptor (Cavia porcellus, UniProt P47747); assay: Antagonist activity at histamine H2 receptor in guinea pig spontaneously beating right atrium assessed as inhibition of histamine-induced positive chronotropic activity; assay type: functional, tissue-based, Cardiac atrium
[1] = biological target: Histamine H2 receptor (Cavia porcellus) (UniProt P47747); assay: Antagonist activity at histamine H2 receptor in guinea pig spontaneously beating right atrium assessed as positive chronotropic activity at 58 uM relative to histamine; assay type: functional, tissue-based; settings: Cardiac atrium
[2] = biological target: Histamine H2 receptor (Cavia porcellus) (UniProt P47747); assay: Antagonist activity at histamine H2 receptor in guinea pig spontaneously beating right atrium assessed as histamine Emax at 58 uM; assay type: functional, tissue-based; settings: Cardiac atrium
[3] = biological target: Histamine H1 receptor (Homo sapiens) (UniProt P35367); assay: Antagonist activity at histamine H1 receptor in human U373 MG cells assessed as inhibition of histamine-induced intracellular calcium level preincubated for 15 mins prior to histamine challenge; assay type: functional, cell-based; settings: U-373MG ATCC
How it was run: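 U373-MG human cells expressing H1R, calcium assay. […] KB was derived from IC50 by the Cheng-Prusoff equation. Values are the mean of two experiments.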

[4] = Dissociation constant, pKa of the compound; assay type: physicochemical

Chain of Histamine H2 receptor (Cavia porcellus) (P47747 whole entry): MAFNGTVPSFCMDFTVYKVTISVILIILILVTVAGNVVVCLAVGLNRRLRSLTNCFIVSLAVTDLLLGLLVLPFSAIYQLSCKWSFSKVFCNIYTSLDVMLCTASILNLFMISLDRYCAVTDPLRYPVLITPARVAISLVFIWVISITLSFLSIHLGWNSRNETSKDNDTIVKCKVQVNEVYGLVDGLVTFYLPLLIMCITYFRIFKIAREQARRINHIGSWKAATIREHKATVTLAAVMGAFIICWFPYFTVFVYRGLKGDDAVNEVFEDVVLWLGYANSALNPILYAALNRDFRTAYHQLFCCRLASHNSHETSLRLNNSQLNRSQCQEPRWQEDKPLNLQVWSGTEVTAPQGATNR
Chain of Histamine H1 receptor (Homo sapiens) (P35367 whole entry): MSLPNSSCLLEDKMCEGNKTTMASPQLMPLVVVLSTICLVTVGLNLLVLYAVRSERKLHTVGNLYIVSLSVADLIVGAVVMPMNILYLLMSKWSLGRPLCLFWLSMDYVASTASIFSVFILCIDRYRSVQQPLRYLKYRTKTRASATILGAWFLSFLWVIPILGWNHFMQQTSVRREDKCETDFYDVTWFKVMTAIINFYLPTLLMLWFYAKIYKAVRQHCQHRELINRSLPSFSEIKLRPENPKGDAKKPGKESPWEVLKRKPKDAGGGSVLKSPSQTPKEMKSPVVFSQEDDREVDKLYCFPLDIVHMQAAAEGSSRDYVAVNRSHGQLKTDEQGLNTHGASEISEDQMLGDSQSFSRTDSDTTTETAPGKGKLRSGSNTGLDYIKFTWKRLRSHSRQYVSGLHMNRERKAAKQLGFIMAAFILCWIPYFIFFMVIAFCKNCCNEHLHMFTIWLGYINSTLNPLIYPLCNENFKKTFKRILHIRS
Chain of Histamine H2 receptor (P47747 whole entry): as the sequence (P47747 whole entry) above

A pA2 (Histamine H2 receptor) of 5.19 was found for CC(CCN=C(N)NC(=O)CCc1cnc[nH]1)c1ccccc1 (stereo not given) in this work.

An Emax [1] of 7%, an Emax [2] of 45% and a Kb [3] of 9.3 µM were found for CC(CCNC(=N)NC(=O)CCc1c[nH]cn1)c1ccccc1 (stereo not given) in this work.

A pKa [4] of 12.5 was found for N=C(N)N [GUANIDINE] in this work.

Source: ChEMBL document CHEMBL1152279 (J Med Chem, 2008)
